Assay [1] in a line: Ratio of Kcat to Km for macrolide 2'-phosphotransferase 1 by PK/LDH-coupled assay. A digest of the protocol: (§1)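 Macrolide substrate was varied in the PK/LDH-coupled system (HEPES pH 7.5, KCl, MgCl2, NADH, PEP), with fixed 0.2 mM GTP as donor. Antibiotic was preincubated with enzyme 5 min at 37°C, the reaction was started with nucleotide, and NADH oxidation was read at 340 nm for 5 min. Initial rates were fitted to Michaelis-Menten, or to a substrate-inhibition equation where it applied.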

Assay [2] in a line: Activity at macrolide 2'-phosphotransferase 1 by PK/LDH-coupled assay. A digest of the protocol:
as §1

Assay [3] can be described thus: Ratio of Kcat to Km for APH(3')-3a by PK/LDH-coupled assay in presence of ATP. Put shortly: (§2)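 His6-tagged kinase purified by Ni-NTA. […] Nucleotide (ATP or GTP) was varied to start; A340 followed 5 min. Linear initial rates were fitted by nonlinear least squares.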
Assay [4] in a line: Activity at APH(3')-3a by PK/LDH-coupled assay in presence of ATP. Put shortly: as §2
A short description of assay [5]: Inhibition of APH(3')-3a by PK/LDH-coupled assay. Put shortly:
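N-terminally His6-tagged kinase, purified on Ni-NTA. Antibiotic at saturating level, preincubated 5 min at 37°C. Started with ATP or GTP held at Km. AMPPNP or GMPPNP added as 2-fold dilutions. NADH oxidation read at 340 nm over 5 min. IC50 fitted, then converted to Ki.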

Assay [6] can be described thus: Inhibition of macrolide 2'-phosphotransferase 1 by PK/LDH-coupled assay.
Assay [7] is described as follows: Ratio of Kcat to Km for macrolide 2'-phosphotransferase 1 by PK/LDH-coupled assay in presence of ATP. Put shortly: as §2
Assay [8] can be described thus: Activity at macrolide 2'-phosphotransferase 1 by PK/LDH-coupled assay in presence of GTP. Put shortly: as §2
Assay [9] can be described thus: Ratio of Kcat to Km for macrolide 2'-phosphotransferase 1 by PK/LDH-coupled assay in presence of GTP. A digest of the protocol: as §2
Assay [10] in a line: Activity at macrolide 2'-phosphotransferase 1 by PK/LDH-coupled assay in presence of ATP. A digest of the protocol: as §2

`CC[C@H]1OC(=O)[C@H](C)[C@@H](O[C@H]2C[C@@](C)(OC)[C@@H](O)[C@H](C)O2)[C@H](C)[C@@H](O[C@@H]2O[C@H](C)C[C@H](N(C)C)[C@H]2O)[C@](C)(OC)C[C@@H](C)C(=O)[C@H](C)[C@@H](O)[C@]1(C)O`: in assay [1], the kcat/Km turned out to be 6.77 ×10³ /s/M. Further, in assay [2], the Michaelis constant (Km) worked out at 45.9 µM and the turnover number (kcat) worked out at 0.311 s⁻¹.
Take `NC[C@@H]1O[C@H](O[C@H]2[C@@H](O)[C@H](O[C@@H]3[C@@H](O)[C@H](N)C[C@H](N)[C@H]3O[C@H]3O[C@H](CN)[C@@H](O)[C@H](O)[C@H]3N)O[C@@H]2CO)[C@H](N)[C@@H](O)[C@@H]1O`: the kcat/Km in [3] was 1.5 ×10⁵ /s/M. Also, in assay [4], the Km was 10.6 µM and the turnover number (kcat) was 1.59 s⁻¹.
Turning to `Nc1nc2c(ncn2[C@@H]2O[C@H](COP(=O)(O)OP(=O)(O)NP(=O)(O)O)[C@@H](O)[C@H]2O)c(=O)[nH]1` [PHOSPHOAMINOPHOSPHONIC ACID GUANYLATE ESTER], the Ki entry in assay [5] is recorded as “Not Active”.
For the compound `Nc1ncnc2c1ncn2[C@@H]1O[C@H](COP(=O)(O)OP(=O)(O)NP(=O)(O)O)[C@@H](O)[C@H]1O`, the Ki in assay [5] (read-out: Ki) is 14.2 µM; in assay [6], “Not Active”.
In the case of `CC[C@H]1OC(=O)[C@H](C)[C@@H](O[C@H]2C[C@@](C)(OC)[C@@H](O)[C@H](C)O2)[C@H](C)[C@@H](O[C@@H]2O[C@H](C)C[C@H](N(C)C)[C@H]2O)[C@](C)(O)C[C@@H](C)C(=O)[C@H](C)[C@@H](O)[C@]1(C)O`, the kcat/Km was determined as 1.16 ×10¹ /s/M in [7], 7.52 ×10³ /s/M in assay [1] and 1.07 ×10⁴ /s/M in assay [9]. Further, the Km was 59.2 µM in assay [8], 37.2 µM in [2] and 1890 µM in assay [10]. Further, the kcat was 0.634 s⁻¹ in assay [8], 0.279 s⁻¹ in assay [2] and 0.022 s⁻¹ in assay [10].
As to `CC[C@H]1OC(=O)C[C@@H](O)[C@H](C)[C@@H](O[C@@H]2O[C@H](C)[C@@H](O[C@H]3C[C@@](C)(O)[C@@H](O)[C@H](C)O3)[C@H](N(C)C)[C@H]2O)[C@@H](CC=O)C[C@@H](C)C(=O)/C=C/C(C)=C/[C@@H]1CO[C@@H]1O[C@H](C)[C@@H](O)[C@@H](OC)[C@H]1OC`, the kcat/Km in assay [1] was 1.33 ×10³ /s/M. In addition, in [2], the Km was 131 µM and the kcat was 0.174 s⁻¹.
Turning to `CC[C@H]1OC(=O)[C@H](C)C(=O)[C@H](C)[C@@H](O[C@@H]2O[C@H](C)C[C@H](N(C)C)[C@H]2O)[C@](C)(OC)C[C@@H](C)C(=O)[C@H](C)[C@H]2N(CCCCn3cnc(-c4cccnc4)c3)C(=O)O[C@]12C`, in assay [1], the kcat/Km is 2.07 ×10⁴ /s/M. The compound also had an inhibition constant (Ki) in assay [6] of 622 µM. In assay [2], the Km worked out at 7.4 µM and the turnover number (kcat) was found to be 0.152 s⁻¹.
On to SPIRAMYCIN, for which the kcat/Km in [1] was determined as 4.19 ×10² /s/M. In assay [2], the Michaelis constant (Km) came out at 478 µM and the catalytic constant (kcat) was determined as 0.2 s⁻¹.
Taken in the same sequence, the figures for `CC[C@H]1OC(=O)[C@H](C)[C@@H](O[C@H]2C[C@@](C)(OC)[C@@H](O)[C@H](C)O2)[C@H](C)[C@@H](O[C@@H]2O[C@H](C)C[C@H](N(C)C)[C@H]2O)[C@](C)(O)C[C@@H](C)CN(C)[C@H](C)[C@@H](O)[C@]1(C)O` were 1.05 ×10⁴ /s/M, 27.7 µM and 0.292 s⁻¹.

For orientation: Km means the concentration of substrate that gives half-maximal velocity. Broadly, the kcat is the number of substrate molecules converted per active site and unit of time at saturation. Broadly, the Ki is a measure of affinity in units of concentration, obtained from inhibition or displacement.

Source of the values: ChEMBL document CHEMBL1255466, “Nucleotide selectivity of antibiotic kinases” (Antimicrob Agents Chemother, 2010).
